An excerpt weighted towards active compounds, which were near 2.3% of everything screened.
CHT block: inhibitors of human choline transporter CHT. CHT-expressing cells, membrane potential dye, choline response; hits give low values. AID 488975, 2010. B-score at 10 µM. hit rate 0.86% among 310,000;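 active means B-score over 3 SD under the library average, and starting fluorescence ratio not unusually high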;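 further: choline stimulus applied at its EC90 after an EC20 pre-addition; B-score computed on integrated fluorescence ratio after choline addition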
NR2E3 ag-1: inhibitors of NR2E3-RetCOR corepressor binding, primary screen, NR2E3 agonist project, biochemical, TR-FRET, GST-NR2E3, biotin-RetCOR; Photoreceptor-specific nuclear receptor (Homo sapiens), Q9Y5X4; 1536-well; inhibition of corepressor binding, % at 4.78 µM; hit rate 0.12% among 320,000;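 active means percent inhibition above the cutoff of mean plus 3 SD of all tested compounds, set per screening campaign, cut at about 20% in these data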
Target sequence (Q9Y5X4 whole entry, looked up): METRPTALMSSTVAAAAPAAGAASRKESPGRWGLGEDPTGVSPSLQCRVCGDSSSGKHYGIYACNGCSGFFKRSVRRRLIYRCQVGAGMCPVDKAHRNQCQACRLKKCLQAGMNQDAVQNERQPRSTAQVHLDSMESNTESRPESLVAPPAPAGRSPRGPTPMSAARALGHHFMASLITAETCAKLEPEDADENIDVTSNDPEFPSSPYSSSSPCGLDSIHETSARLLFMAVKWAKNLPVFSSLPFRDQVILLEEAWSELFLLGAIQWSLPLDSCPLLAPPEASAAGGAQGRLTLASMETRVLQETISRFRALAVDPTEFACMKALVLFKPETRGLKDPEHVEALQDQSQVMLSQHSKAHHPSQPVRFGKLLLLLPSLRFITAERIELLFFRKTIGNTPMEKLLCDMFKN
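System: GST-tagged NR2E3 plus biotinylated RetCOR corepressor; Buffer or medium: pH 7.5 Tris-based buffer; Probe or stimulus: RetCOR corepressor, biotinylated, 7 nM; Doses: compound at 4.8 µM, single dose; Schedule: 5 h incubation at 4 °C; Technique: time-resolved FRET; Evaluation: percent inhibition of TR-FRET ratio; Replication: one well per compound, singlicate testing.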
NR2E3 ag-2: NR2E3 agonists in two-hybrid cells, primary screen, cell-based, luminescence, CHO-S, Gal4-NCOR/VP16-NR2E3; AID 602229, 2012; luciferase; hit rate 0.35% among 360,000; Photoreceptor-specific nuclear receptor (Homo sapiens), Q9Y5X4; inhibition of corepressor binding, % at 3.98 µM;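 active means inhibition above the mean of all tested compounds plus 3 SD, cut at about 70% in these data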;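 further: higher means lower luciferase signal from less NR2E3 corepressor binding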
NR2F2 inh: NR2F2 transcriptional activity inhibitors, primary screen, cell-based, luciferase reporter, HEK293T, luminescence | HEK293T NGFI-A luciferase reporter | inhibition, % at 8.6 µM | hit rate 0.7% among 370,000;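 active means inhibition above a per-plate cutoff, mean inhibition of test wells between control levels plus 3 SD, cut at about 38% in these data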;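 further: cells cotransfected with COUP-TFII expression vector driving the NGFI-A reporter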
CHT PAM: CHT positive allosteric modulators, primary screen, cell-based, membrane potential dye, choline EC20; hit rate 0.49% among 310,000; B-score at 10 µM; AID 488977, 2010; High affinity choline transporter 1 (Homo sapiens), Q9GZV3; CHT-expressing cells; hits give high values; LV-AA mutant CHT in HEK293 cells;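 active means initial fluorescence not abnormally high and integrated response B-score, plate-corrected, over 3 SD above library mean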
GalR3 antag: GalR3 antagonists in HEK293 cells, primary screen, cell-based, fluorescence readout | Galanin receptor type 3 (Homo sapiens), O60755 | HEK293 GalR3-CNG cAMP membrane potential fluorescence; galR3 body fused to GalR1 C-terminus | inhibition, % at 3 µM | hit rate 0.44% among 360,000 | AID 651719, 2012;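 active means inhibition above the screen-wide average plus 3 SD, cut at about 13% in these data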;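 further: forskolin and galanin both at EC90 stimulate the cells; cAMP rise reported by CNG channel membrane potential dye signal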
Target sequence (O60755 1-299 limits assumed): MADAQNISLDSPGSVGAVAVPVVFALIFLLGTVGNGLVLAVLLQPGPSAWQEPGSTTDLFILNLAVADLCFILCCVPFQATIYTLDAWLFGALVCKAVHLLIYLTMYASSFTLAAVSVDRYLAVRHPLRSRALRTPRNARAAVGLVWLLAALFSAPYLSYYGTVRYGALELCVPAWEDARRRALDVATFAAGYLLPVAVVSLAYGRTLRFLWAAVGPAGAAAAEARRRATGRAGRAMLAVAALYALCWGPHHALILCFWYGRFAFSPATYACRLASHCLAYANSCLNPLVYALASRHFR
CHT inh conf: CHT inhibitors, confirmation, cell-based, membrane potential dye, duplicate. shares compounds with CHT block. CHT-expressing cells, choline membrane potential dye; LV-to-AA substituted CHT, HEK293 cells. CHT activity remaining % of control (hits give low values), % at 10 µM. hit rate 70% among 2,400. AID 493221, 2011;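 active means choline transporter activity left, mean of duplicates at 10 µM, below buffer-only control mean minus 3 SD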;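 further: depolarization triggered by choline at its EC90 following an EC20 pre-addition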
HEK293 CHT ctr: membrane potential effects in parental HEK293, counter-screen for CHT inhibitor project, cell-based, membrane potential dye; AID 493222, 2011; membrane potential ratio readout (active if shifted either direction beyond buffer ±3SD; no single direction) at 10 µM; hit rate 4% among 2,400; choline response; active = decrease or increase beyond buffer ±3SD; shares compounds with CHT block;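 further: parental cells lack the transporter so any hit is non-specific; ratio is peak minus trough fluorescence over baseline after EC90 choline challenge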
CHT activ conf: CHT activators, confirmation, cell-based, membrane potential dye, duplicate. shares compounds with CHT PAM. CHT-expressing cells, membrane potential dye fluorescence (FDSS); % of choline EC20–EC90 response window; HEK293 expressing CHT LV-AA mutant; choline added at its EC20. activation, % at 10 µM. hit rate 91% among 2,500. AID 504833, 2011;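 active means primary screen active, with duplicate mean activation above negative control mean plus 3 SD, cut at about 11% in these data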
HEK293 MP dye: membrane potential response in parental HEK293 cells, counter-screen for CHT activator project, cell-based, membrane potential dye; shares compounds with CHT PAM; ratio readout change at 10 µM, hits read low; membrane potential dye fluorescence (FDSS); measured after EC20 choline addition; hit rate 62% among 2,500;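 active means duplicate-averaged ratio beyond 3 SD from buffer wells, up or down, though filed actives are nearly all decreases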
NR2E3 ag confirm: NR2E3 agonist confirmation in cells, cell-based, luminescence, CHO-S two-hybrid; shares compounds with NR2E3 ag-2; CHO-S mammalian two-hybrid NR2E3-NCOR, luciferase luminescence; inhibition, % at 3.98 µM; hit rate 51% among 2,300; AID 624378, 2012;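 active means average inhibition above a cutoff equal to the mean inhibition of all tested compounds plus one SD, cut at about 70% in these data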
GAL4-VP16 luc: GAL4-VP16 reporter modulators, confirmation, counter-screen for NR2E3 agonist project, cell-based, luminescence, CHO-S, high throughput; hit rate 29% among 2,300; shares compounds with NR2E3 ag-2; inhibition, % at 3.98 µM; AID 624379, 2012; CHO-S GAL4-VP16 luciferase reporter;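 active means mean inhibition above a cutoff equal to the average over all tested compounds plus one standard deviation, cut at about 70% in these data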;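 further: luciferase from a UAS reporter driven by GAL4-VP16 transactivation; higher means less reporter light so more repression of VP16 activity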
Gal4-VP16 ctr: Gal4-VP16 luciferase reporter inhibitors, counter-screen for COUP-TFII antagonist project, cell-based, luminescence, HEK293; inhibition, % at 8.5 µM; AID 687007, 2013; hit rate 25% among 2,500; shares compounds with NR2F2 inh; in the data active means inhibition above about 13%
COUP-TFII conf: NR2F2 transcriptional activity inhibitors, confirmation, cell-based, luciferase reporter, HEK293, triplicate; AID 687008, 2013; shares compounds with NR2F2 inh; hit rate 45% among 2,500; HEK293 NGFI-A luciferase reporter, luminescence; inhibition, % at 8.5 µM;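 active means mean inhibition over three repeats above a set limit taken from the earlier primary screen, cut at about 38% in these data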
Large screens that a line does not name were inactive (follow-up assays come after a bar, where shown).

Nc1c2c(nc3ccccc13)CSCC2	CHT PAM 6.3 | CHT activ conf 54 | HEK293 MP dye -55
COc1ccc(C(C)n2c(C)c3c(C)nnc(C)c3c2C)cc1 (stereo not given)	CHT PAM 6.6 | CHT activ conf 56 | HEK293 MP dye -45
Cc1ccc(-n2nc3c(=O)n(C(C)C(=O)NCCCc4ccccc4)nc(C)c3c2C)cc1 (stereo not given)	CHT block -5, NR2F2 inh 55 | CHT inh conf inactive | HEK293 CHT ctr inactive | NR2E3 ag confirm inactive | GAL4-VP16 luc inactive | Gal4-VP16 ctr inactive | COUP-TFII conf 45
CN1CCc2c(sc3nc(SCC(N)=O)n(-c4ccc(Cl)cc4)c(=O)c23)C1	CHT PAM 6.8 | CHT activ conf 46 | HEK293 MP dye -34
CC(CCN1CCC(C(O)(c2ccccc2)c2ccccc2)CC1)Oc1ccc(OC(F)(F)F)cc1 (stereo not given)	none (no result: CHT block, NR2E3 ag-1, NR2E3 ag-2, CHT PAM, GalR3 antag)
CSc1nnc2c(n1)OC(C)=Nc1ccccc1-2	none | CHT activ conf 41 | HEK293 MP dye -41
Cc1ccc(C[n+]2cccc(-c3ccccc3)c2)c(C)c1	CHT PAM 8.4 | CHT activ conf 59 | HEK293 MP dye inactive
Cc1nc2ncnn2c(N2CCN(C(c3ccccc3)c3ccccc3)CC2)c1C	none
CCC(C)[C@@H](C(=O)OC)N(Cc1cn(Cc2ccccc2)nn1)S(=O)(=O)c1ccccc1Br (stereo not given in full)	none (no result: CHT block, NR2E3 ag-1, NR2E3 ag-2, CHT PAM, GalR3 antag)
Cc1ccc(-c2nn(-c3ccccn3)c(=O)c3ccccc23)cc1C	none
CCOc1ccc(C(C)=O)cc1CSC(=N)N	none | CHT activ conf 12.6 | HEK293 MP dye -45.4
CS(=O)(=O)Nc1cccc(C2=NN(S(=O)(=O)c3ccccc3)C(c3ccco3)C2)c1 (stereo not given)	none | CHT activ conf 26 | HEK293 MP dye inactive
Cc1ccc(-n2c(SCC(=O)Nc3cccc4ccccc34)nnc2-c2cnccn2)cc1	none (no result: CHT block, NR2E3 ag-1, NR2E3 ag-2, CHT PAM, GalR3 antag)
COc1ccc(C(=O)CSc2nnc(CNC(=O)c3ccco3)n2C)cc1	CHT PAM 6.6 | CHT activ conf 69 | HEK293 MP dye -51
CCCCN(CCCC)CC(O)CN(c1cc([N+](=O)[O-])ccc1OC)S(=O)(=O)c1ccccc1 (stereo not given)	CHT PAM 11 | CHT activ conf 53 | HEK293 MP dye -45
Cc1ccccc1-c1nnnn1C1CCS(=O)(=O)C1 (stereo not given)	none
CC(=O)c1c(C)nc2sc3c(=N)n(N)cnc3c2c1-c1ccc(Cl)cc1	CHT PAM 6.7 | CHT activ conf 50 | HEK293 MP dye -40
CCSc1nc2sc3c(c2c(=O)[nH]1)CC(C)(CC)OC3 (stereo not given)	none
CC(NC(=O)C1CCN(C(=O)Nc2ccccc2)CC1)c1ccccc1 (stereo not given)	none | CHT activ conf inactive | HEK293 MP dye inactive
CN[C@H]1C[C@H]2c3cc(-c4ccc5c(c4)OCO5)ccc3CCN2C[C@H]1[C@H](C)O	none (no result: CHT block, NR2E3 ag-1, NR2E3 ag-2, CHT PAM, GalR3 antag)
O=C(CCc1ccccc1)N[C@H]1[C@@H](OC(=O)c2cccnc2)CCC[C@]12C(=O)N(Cc1ccccc1)c1ccccc12	none (no result: CHT block, NR2E3 ag-1, NR2E3 ag-2, CHT PAM, GalR3 antag)
CCCCN(CC)CCNC(=O)CCC(=O)Nc1ccc2nc(N3CCN(C)CC3)cc(C)c2c1	none | CHT activ conf 42 | HEK293 MP dye inactive
COCCCNC(=O)CCC(=O)Nc1ccc2nc(N3CCOCC3)cc(C)c2c1	CHT PAM 8 | CHT activ conf 37 | HEK293 MP dye -52
Cc1ccc(S(=O)(=O)Nc2ccc(C(=O)N3CCCC3)cc2)cc1	none
COc1ccc(-n2c(SCC(=O)Nc3ccc(Oc4ccccc4)cc3)nnc2-c2cccnc2)cc1	none (no result: CHT block, NR2E3 ag-1, NR2E3 ag-2, CHT PAM, GalR3 antag)
O=C(CSc1nnc(COc2ccccc2)n1-c1ccccc1)Nc1ccc(S(=O)(=O)Nc2nccs2)cc1	none (no result: CHT block, NR2E3 ag-1, NR2E3 ag-2, CHT PAM, GalR3 antag)
O=C(NC1CCCCC1)C(c1ccc2ncccc2c1)N(Cc1ccc(F)cc1)C(=O)c1cccs1 (stereo not given)	none | CHT activ conf 31 | HEK293 MP dye inactive
COc1ccc(-n2nc(C(=O)NCC(=O)NCCCN3CC(C)CC(C)C3)c3ccccc3c2=O)cc1Cl (stereo not given)	CHT PAM 7.66 | CHT activ conf 43.1 | HEK293 MP dye -46.9
C#CCNC(=O)C[C@H]1C[C@@]2(C(=O)OC)C(=C[C@H](COCc3ccccc3)O[C@@H]2C)N(CCCCCCCC)C1=O	none (no result: CHT block, NR2E3 ag-1, NR2E3 ag-2, CHT PAM, GalR3 antag)
CCc1c(C)nc2ncnn2c1NCCc1ccc(Cl)cc1	CHT block -5.2, NR2F2 inh 47 | CHT inh conf 63% | HEK293 CHT ctr inactive | Gal4-VP16 ctr inactive | COUP-TFII conf inactive
CCOc1ccccc1N1CC(C(=O)Nc2ccccc2N2CCCC2)CC1=O (stereo not given)	none
O=c1c2ccc(F)cc2nc2sc(Nc3ccc4c(c3)CCC4)nn12	none (no result: CHT block, NR2E3 ag-1, NR2E3 ag-2, CHT PAM, GalR3 antag)
